# Results published in ChEMBL document CHEMBL2146466, “Evaluation of dimerization-inhibitory activities of cyclic peptides containing a β-hairpin loop sequence of the EGF receptor” (2012).
# Active and inactive are the calls of the source. No cut-off for these calls is given here. Where a SMILES comes first, the peptide text is derived from it.
# Target: Epidermal growth factor receptor (Homo sapiens) (UniProt P00533)
# Test: Inhibition of human recombinant EGF receptor dimerization expressed in A431 cells at 10 uM after 10 mins by immunoblotting analysis relative to control
# Format: cell-based
# Details: A-431
# In short: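 Confluent A431 cells were solubilized in 20 mM HEPES pH 7.4 with 1% Triton X-100, 10% glycerol, 1 mM EGTA and 1 mM PMSF, and the extract was spun at 250,000×g. Supernatant at 2 µg/µL protein was pre-treated 60 min with 10 µM peptide, then given 0.21 µM human EGF for 10 min. Cross-linking was with 1 mM BS³ for 10 min, quenched with glycine. Dimer and monomer were resolved by SDS-PAGE and anti-EGFR immunoblot, with ECL quantification. Dimer without peptide was set to 1.0; mean ± SD of at least three experiments in duplicate.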
# Epidermal growth factor receptor (Homo sapiens), sequence (P00533 whole entry): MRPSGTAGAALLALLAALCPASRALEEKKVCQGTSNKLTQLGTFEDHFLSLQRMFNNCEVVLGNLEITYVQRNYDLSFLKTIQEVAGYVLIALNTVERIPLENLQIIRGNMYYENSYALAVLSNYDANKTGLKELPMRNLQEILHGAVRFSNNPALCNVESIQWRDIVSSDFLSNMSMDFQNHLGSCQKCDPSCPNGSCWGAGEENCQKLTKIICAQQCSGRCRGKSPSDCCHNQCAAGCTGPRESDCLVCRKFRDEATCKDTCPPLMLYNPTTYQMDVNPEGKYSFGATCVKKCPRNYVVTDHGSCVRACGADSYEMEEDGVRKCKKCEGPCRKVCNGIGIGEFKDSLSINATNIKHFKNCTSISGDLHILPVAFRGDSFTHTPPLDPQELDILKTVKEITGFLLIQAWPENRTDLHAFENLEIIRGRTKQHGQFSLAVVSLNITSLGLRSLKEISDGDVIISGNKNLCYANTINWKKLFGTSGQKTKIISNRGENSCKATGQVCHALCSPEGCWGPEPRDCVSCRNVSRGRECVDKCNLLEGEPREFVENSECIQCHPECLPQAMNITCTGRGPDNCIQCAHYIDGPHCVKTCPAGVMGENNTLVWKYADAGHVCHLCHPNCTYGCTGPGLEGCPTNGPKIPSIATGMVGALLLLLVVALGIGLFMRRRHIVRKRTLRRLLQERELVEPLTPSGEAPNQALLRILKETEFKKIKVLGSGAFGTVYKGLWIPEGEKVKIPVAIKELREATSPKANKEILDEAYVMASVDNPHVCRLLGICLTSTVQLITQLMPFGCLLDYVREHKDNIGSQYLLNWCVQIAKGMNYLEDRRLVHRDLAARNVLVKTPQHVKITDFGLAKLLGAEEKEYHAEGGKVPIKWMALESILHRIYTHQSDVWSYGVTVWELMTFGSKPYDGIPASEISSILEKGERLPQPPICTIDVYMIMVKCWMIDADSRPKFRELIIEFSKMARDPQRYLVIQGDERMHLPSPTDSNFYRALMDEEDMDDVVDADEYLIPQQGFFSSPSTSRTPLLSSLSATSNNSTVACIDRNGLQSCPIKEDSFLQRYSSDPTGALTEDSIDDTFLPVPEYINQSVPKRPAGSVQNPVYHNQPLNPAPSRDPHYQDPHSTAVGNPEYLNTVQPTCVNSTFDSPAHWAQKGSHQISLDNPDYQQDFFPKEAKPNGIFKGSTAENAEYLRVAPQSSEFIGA
row,SMILES,inhibition
1,"CSCC[C@@H]1NC(=O)[C@H](CCC(N)=O)NC(=O)[C@H](Cc2ccc(O)cc2)NC(=O)[C@H]([C@@H](C)O)NC(=O)[C@H]([C@@H](C)O)NC(=O)[C@@H]2CCCN2C(=O)[C@H](CC(N)=O)NC(=O)[C@H](C)NC(=O)[C@@H](N)CSSC[C@@H](C(=O)O)NC1=O (HELM PEPTIDE1{C.A.N.P.T.T.Y.Q.M.C}$PEPTIDE1,PEPTIDE1,1:R3-10:R3$$$V2.0)",inactive
2,"CSCC[C@@H]1NC(=O)[C@H](CCC(N)=O)NC(=O)[C@H](Cc2ccc(O)cc2)NC(=O)[C@H]([C@@H](C)O)NC(=O)[C@H]([C@@H](C)O)NC(=O)[C@@H]2CCCN2C(=O)[C@H](CC(N)=O)NC(=O)[C@H](Cc2ccc(O)cc2)NC(=O)[C@H](CC(C)C)NC(=O)[C@H](CCSC)NC(=O)[C@H](CC(C)C)NC(=O)[C@@H]2CCCN2C(=O)[C@@H]2CCCN2C(=O)[C@@H](N)CSSC[C@@H](C(=O)O)NC(=O)CNC(=O)[C@H](CCC(=O)O)NC(=O)[C@@H]2CCCN2C(=O)[C@H](C(C)C)NC(=O)[C@H](CC(=O)O)NC1=O (HELM PEPTIDE1{C.P.P.L.M.L.Y.N.P.T.T.Y.Q.M.D.V.P.E.G.C}$PEPTIDE1,PEPTIDE1,1:R3-20:R3$$$V2.0)",Active
3,"CSCC[C@@H]1NC(=O)[C@H](CCC(N)=O)NC(=O)[C@H](Cc2ccc(O)cc2)NC(=O)[C@H]([C@@H](C)O)NC(=O)[C@H]([C@@H](C)O)NC(=O)[C@@H]2CCCN2C(=O)[C@H](CC(N)=O)NC(=O)[C@H](Cc2ccc(O)cc2)NC(=O)[C@@H](N)CSSC[C@@H](C(=O)N[C@H](C(=O)N[C@@H](CC(N)=O)C(=O)N2CCC[C@H]2C(=O)N[C@@H](CCC(=O)O)C(=O)O)C(C)C)NC1=O (HELM PEPTIDE1{C.Y.N.P.T.T.Y.Q.M.C.V.N.P.E}$PEPTIDE1,PEPTIDE1,1:R3-10:R3$$$V2.0)",inactive
4,"CSCC[C@@H]1NC(=O)[C@H](CCC(N)=O)NC(=O)[C@H](Cc2ccc(O)cc2)NC(=O)[C@H]([C@@H](C)O)NC(=O)[C@H]([C@@H](C)O)NC(=O)[C@@H]2CCCN2C(=O)[C@H](CC(N)=O)NC(=O)[C@H](Cc2ccc(O)cc2)NC(=O)[C@@H](N)CSSC[C@@H](C(=O)N[C@H](C(=O)N[C@@H](CC(N)=O)C(=O)O)C(C)C)NC1=O (HELM PEPTIDE1{C.Y.N.P.T.T.Y.Q.M.C.V.N}$PEPTIDE1,PEPTIDE1,1:R3-10:R3$$$V2.0)",inactive
5,"CSCC[C@@H]1NC(=O)[C@H](CCC(N)=O)NC(=O)[C@H](Cc2ccc(O)cc2)NC(=O)[C@H]([C@@H](C)O)NC(=O)[C@H]([C@@H](C)O)NC(=O)[C@@H]2CCCN2C(=O)[C@H](CC(N)=O)NC(=O)[C@H](Cc2ccc(O)cc2)NC(=O)[C@@H](N)CSSC[C@@H](C(=O)N[C@H](C(=O)O)C(C)C)NC1=O (HELM PEPTIDE1{C.Y.N.P.T.T.Y.Q.M.C.V}$PEPTIDE1,PEPTIDE1,1:R3-10:R3$$$V2.0)",inactive
6,"CSCC[C@@H]1NC(=O)[C@H](CCC(N)=O)NC(=O)[C@H](Cc2ccc(O)cc2)NC(=O)[C@H]([C@@H](C)O)NC(=O)[C@H]([C@@H](C)O)NC(=O)[C@@H]2CCCN2C(=O)[C@H](CC(N)=O)NC(=O)[C@H](Cc2ccc(O)cc2)NC(=O)[C@@H](NC(=O)[C@H](CCSC)NC(=O)[C@@H](N)CC(C)C)CSSC[C@@H](C(=O)O)NC1=O (HELM PEPTIDE1{L.M.C.Y.N.P.T.T.Y.Q.M.C}$PEPTIDE1,PEPTIDE1,3:R3-12:R3$$$V2.0)",Active

# Next, values leading:
row,inhibition,SMILES
1,Active,"CSCC[C@@H]1NC(=O)[C@H](CCC(N)=O)NC(=O)[C@H](Cc2ccc(O)cc2)NC(=O)[C@H]([C@@H](C)O)NC(=O)[C@H]([C@@H](C)O)NC(=O)[C@@H]2CCCN2C(=O)[C@H](CC(N)=O)NC(=O)[C@H](Cc2ccc(O)cc2)NC(=O)[C@H](CC(C)C)NC(=O)[C@H](CCSC)NC(=O)[C@H](CC(C)C)NC(=O)[C@@H](N)CSSC[C@@H](C(=O)O)NC(=O)[C@H](CCC(=O)O)NC(=O)[C@@H]2CCCN2C(=O)[C@H](C(C)C)NC(=O)[C@H](CC(=O)O)NC1=O (HELM PEPTIDE1{C.L.M.L.Y.N.P.T.T.Y.Q.M.D.V.P.E.C}$PEPTIDE1,PEPTIDE1,1:R3-17:R3$$$V2.0)"
2,Active,"CSCC[C@@H]1NC(=O)[C@H](CCC(N)=O)NC(=O)[C@H](Cc2ccc(O)cc2)NC(=O)[C@H]([C@@H](C)O)NC(=O)[C@H]([C@@H](C)O)NC(=O)[C@@H]2CCCN2C(=O)[C@H](CC(N)=O)NC(=O)[C@H](Cc2ccc(O)cc2)NC(=O)[C@H](CC(C)C)NC(=O)[C@H](CCSC)NC(=O)[C@@H](N)CSSC[C@@H](C(=O)O)NC(=O)[C@H](C(C)C)NC(=O)[C@H](CC(=O)O)NC1=O (HELM PEPTIDE1{C.M.L.Y.N.P.T.T.Y.Q.M.D.V.C}$PEPTIDE1,PEPTIDE1,1:R3-14:R3$$$V2.0)"
3,inactive,"C[C@@H](O)[C@@H]1NC(=O)[C@H]([C@@H](C)O)NC(=O)[C@@H]2CCCN2C(=O)[C@H](CC(N)=O)NC(=O)[C@H](Cc2ccc(O)cc2)NC(=O)[C@@H](N)CSSC[C@@H](C(=O)N[C@@H](CC(=O)O)C(=O)O)NC(=O)[C@H](CCC(N)=O)NC(=O)[C@H](Cc2ccc(O)cc2)NC1=O (HELM PEPTIDE1{C.Y.N.P.T.T.Y.Q.C.D}$PEPTIDE1,PEPTIDE1,1:R3-9:R3$$$V2.0)"
4,inactive,"CC(C)C[C@H](N)C(=O)N[C@H]1CSSC[C@@H](C(=O)N[C@@H](CC(=O)O)C(=O)O)NC(=O)[C@H](CCC(N)=O)NC(=O)[C@H](Cc2ccc(O)cc2)NC(=O)[C@H]([C@@H](C)O)NC(=O)[C@H]([C@@H](C)O)NC(=O)[C@@H]2CCCN2C(=O)[C@H](CC(N)=O)NC1=O (HELM PEPTIDE1{L.C.N.P.T.T.Y.Q.C.D}$PEPTIDE1,PEPTIDE1,2:R3-9:R3$$$V2.0)"

# Target: Epidermal growth factor receptor (Homo sapiens) (UniProt P00533)
# Test: Human recombinant EGF receptor dimer amount expressed in A431 cells at 10 uM after 10 mins by immunoblotting analysis relative to control
# Details: A-431
row,SMILES,residual activity [%]
1,"CSCC[C@@H]1NC(=O)[C@H](CCC(N)=O)NC(=O)[C@H](Cc2ccc(O)cc2)NC(=O)[C@H]([C@@H](C)O)NC(=O)[C@H]([C@@H](C)O)NC(=O)[C@@H]2CCCN2C(=O)[C@H](CC(N)=O)NC(=O)[C@H](Cc2ccc(O)cc2)NC(=O)[C@H](CC(C)C)NC(=O)[C@@H](N)CSSC[C@@H](C(=O)O)NC(=O)[C@H](CC(=O)O)NC1=O (HELM PEPTIDE1{C.L.Y.N.P.T.T.Y.Q.M.D.C}$PEPTIDE1,PEPTIDE1,1:R3-12:R3$$$V2.0)",80
2,"C[C@@H]1NC(=O)[C@H](CCC(N)=O)NC(=O)[C@H](Cc2ccc(O)cc2)NC(=O)[C@H]([C@@H](C)O)NC(=O)[C@H]([C@@H](C)O)NC(=O)[C@@H]2CCCN2C(=O)[C@H](CC(N)=O)NC(=O)[C@H](Cc2ccc(O)cc2)NC(=O)[C@@H](N)CSSC[C@@H](C(=O)O)NC1=O (HELM PEPTIDE1{C.Y.N.P.T.T.Y.Q.A.C}$PEPTIDE1,PEPTIDE1,1:R3-10:R3$$$V2.0)",73
3,"CSCC[C@@H]1NC(=O)[C@H](CCC(N)=O)NC(=O)[C@H](Cc2ccc(O)cc2)NC(=O)[C@H]([C@@H](C)O)NC(=O)[C@H]([C@@H](C)O)NC(=O)[C@@H]2CCCN2C(=O)[C@H](CC(N)=O)NC(=O)[C@H](Cc2ccc(O)cc2)NC(=O)[C@@H](N)CSSC[C@@H](C(=O)O)NC(=O)[C@H](CC(=O)O)NC1=O (HELM PEPTIDE1{C.Y.N.P.T.T.Y.Q.M.D.C}$PEPTIDE1,PEPTIDE1,1:R3-11:R3$$$V2.0)",80
4,"C[C@@H](O)[C@@H]1NC(=O)[C@H]([C@@H](C)O)NC(=O)[C@@H]2CCCN2C(=O)[C@H](CC(N)=O)NC(=O)[C@H](Cc2ccc(O)cc2)NC(=O)[C@@H](N)CSSC[C@@H](C(=O)O)NC(=O)[C@H](CC[S+](C)[O-])NC(=O)[C@H](CCC(N)=O)NC(=O)[C@H](Cc2ccc(O)cc2)NC1=O (some centres undefined) (HELM PEPTIDE1{C.Y.N.P.T.T.Y.Q.[CS(=O)CC[C@H](N[*:1])C(=O)[*:2]].C}$PEPTIDE1,PEPTIDE1,1:R3-10:R3$$$V2.0)",73
5,"CCCC[C@@H]1NC(=O)[C@H](CCC(N)=O)NC(=O)[C@H](Cc2ccc(O)cc2)NC(=O)[C@H]([C@@H](C)O)NC(=O)[C@H]([C@@H](C)O)NC(=O)[C@@H]2CCCN2C(=O)[C@H](CC(N)=O)NC(=O)[C@H](Cc2ccc(O)cc2)NC(=O)[C@@H](N)CSSC[C@@H](C(=O)O)NC1=O (HELM PEPTIDE1{C.Y.N.P.T.T.Y.Q.[Nle].C}$PEPTIDE1,PEPTIDE1,1:R3-10:R3$$$V2.0)",73
6,"CSCC[C@@H]1NC(=O)[C@H](CCC(N)=O)NC(=O)[C@H](Cc2ccc(O)cc2)NC(=O)[C@H]([C@@H](C)O)NC(=O)[C@H]([C@@H](C)O)NC(=O)[C@@H]2CCCN2C(=O)[C@H](CC(N)=O)NC(=O)[C@H](Cc2ccc(O)cc2)NC(=O)[C@@H](NC(=O)[C@@H](N)CCSC)CSSC[C@@H](C(=O)O)NC1=O (HELM PEPTIDE1{M.C.Y.N.P.T.T.Y.Q.M.C}$PEPTIDE1,PEPTIDE1,2:R3-11:R3$$$V2.0)",64

# Further lines, results first:
row,residual activity [%],SMILES
1,80,"CSCC[C@@H]1NC(=O)[C@H](CCC(N)=O)NC(=O)[C@H](Cc2ccc(O)cc2)NC(=O)[C@H]([C@@H](C)O)NC(=O)[C@H]([C@@H](C)O)NC(=O)[C@@H]2CCCN2C(=O)[C@H](CC(N)=O)NC(=O)[C@H](Cc2ccc(O)cc2)NC(=O)[C@H](CC(C)C)NC(=O)[C@@H](N)CSSC[C@@H](C(=O)O)NC1=O (HELM PEPTIDE1{C.L.Y.N.P.T.T.Y.Q.M.C}$PEPTIDE1,PEPTIDE1,1:R3-11:R3$$$V2.0)"
2,73,"CC(C)C[C@@H]1NC(=O)[C@H](CCC(N)=O)NC(=O)[C@H](Cc2ccc(O)cc2)NC(=O)[C@H]([C@@H](C)O)NC(=O)[C@H]([C@@H](C)O)NC(=O)[C@@H]2CCCN2C(=O)[C@H](CC(N)=O)NC(=O)[C@H](Cc2ccc(O)cc2)NC(=O)[C@@H](N)CSSC[C@@H](C(=O)O)NC1=O (HELM PEPTIDE1{C.Y.N.P.T.T.Y.Q.L.C}$PEPTIDE1,PEPTIDE1,1:R3-10:R3$$$V2.0)"
3,73,"C[C@@H](O)[C@@H]1NC(=O)[C@H]([C@@H](C)O)NC(=O)[C@@H]2CCCN2C(=O)[C@H](CC(N)=O)NC(=O)[C@H](Cc2ccc(O)cc2)NC(=O)[C@@H](N)CSSC[C@@H](C(=O)O)NC(=O)[C@H](CCC(N)=O)NC(=O)[C@H](CCC(N)=O)NC(=O)[C@H](Cc2ccc(O)cc2)NC1=O (HELM PEPTIDE1{C.Y.N.P.T.T.Y.Q.Q.C}$PEPTIDE1,PEPTIDE1,1:R3-10:R3$$$V2.0)"
